Data published in PMC11962346 (Chemistry (Weinheim an Der Bergstrasse, Germany), 2025).
*1 amine or outer side, *2 acyl side, *3 side chain or, on linkers, in order; H or OH if unused. Where a SMILES comes first, the peptide text is derived from it. Bridges are numbered along the chain shown (N, C = ends). The star is where a group is joined. X1 = CC(C)C[C@@H](CNC(=O)N1C[C@@H](SCCCCCC[*:1])C[C@H]1C(N)=O)NC(=O)NC[C@H](CC(C)C)N[*:2]; X4 = CC(C)C[C@@H](CNC(=O)N1CCC[C@H]1C(N)=O)NC(=O)NC[C@H](CC(C)C)N*; X2 = CC(C)C[C@@H](CNC(=O)N[C@@H](C)CNC(=O)N1CCC[C@H]1C(N)=O)N*

Columns and labels:
p53‐hDM2 interaction = p53‐hDM2 interaction (Homo sapiens, UniProt Q00987); assay: TR-FRET; assay type: binding; settings: for IC50: IC50±SEM hDM2, 9-point curves in duplicates; for inhibition at 0.1 µM: read-out: Inhibition at 100 nM (%) hDM2
p53‐hDMX interaction = target: T1, p53‐hDMX interaction (Homo sapiens, UniProt O15151); assay: TR-FRET; assay type: binding; settings: for IC50: IC50±SEM hDMX, 9-point curves in duplicates; for inhibition at 0.1 µM: read-out: Inhibition at 100 nM (%) hDMX
T1 sequence (O15151 1-490): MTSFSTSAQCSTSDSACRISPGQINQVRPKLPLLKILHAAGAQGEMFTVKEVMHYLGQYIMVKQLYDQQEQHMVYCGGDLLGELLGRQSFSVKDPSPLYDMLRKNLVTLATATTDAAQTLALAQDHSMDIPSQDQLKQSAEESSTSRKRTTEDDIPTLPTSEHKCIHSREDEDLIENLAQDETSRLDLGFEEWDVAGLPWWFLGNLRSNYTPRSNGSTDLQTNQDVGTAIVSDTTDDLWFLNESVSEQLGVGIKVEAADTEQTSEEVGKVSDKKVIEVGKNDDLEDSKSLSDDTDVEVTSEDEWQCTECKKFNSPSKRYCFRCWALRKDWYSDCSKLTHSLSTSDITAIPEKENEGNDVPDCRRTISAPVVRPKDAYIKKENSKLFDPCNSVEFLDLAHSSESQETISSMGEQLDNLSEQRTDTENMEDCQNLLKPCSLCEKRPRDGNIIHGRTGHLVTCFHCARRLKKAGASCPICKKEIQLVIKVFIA

HCT116 cells [1] = assay: RT-qPCR of p53 target genes p21 and hDM2; assay type: cell-based, human; settings: 6 hours treatment, n=3
p53wt HCT116 cells = assay: Western blot of p53 protein levels; assay type: cell-based, human; settings: 6 hours treatment, 0.1 to 40 µM
Procedure, shortened: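 p53wt HCT116 cells in exponential growth, seeded one day ahead, were exposed to test compound for 6 h without serum, then lysed in RIPA. SDS-PAGE, wet transfer to nitrocellulose, 5% BSA/TBS-T block 1 h RT. Anti-p53 and anti-GAPDH overnight at 4 °C, infrared anti-mouse secondary 1.5 h RT. Positive control was a reference hDM2 inhibitor. Three independent biological replicates.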

HCT116 cells [2] = assay: MTS cell viability assay; assay type: cell-based, human; settings: 3 days of incubation
Procedure, shortened: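 HCT116 cells (passages 47–50; DMEM, 10% heat-inactivated FCS, 37 °C, 5% CO₂) seeded at 3×10³ cells/well with test compound at various concentrations in serum-free medium for 8 h. Serum (10%) then added for 64 h more. MTS reagent added, absorbance read at 490 nm, % viability taken versus untreated cells. Two independent experiments, three technical replicates each.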

Sequence of p53‐hDM2 interaction (Q00987 whole entry): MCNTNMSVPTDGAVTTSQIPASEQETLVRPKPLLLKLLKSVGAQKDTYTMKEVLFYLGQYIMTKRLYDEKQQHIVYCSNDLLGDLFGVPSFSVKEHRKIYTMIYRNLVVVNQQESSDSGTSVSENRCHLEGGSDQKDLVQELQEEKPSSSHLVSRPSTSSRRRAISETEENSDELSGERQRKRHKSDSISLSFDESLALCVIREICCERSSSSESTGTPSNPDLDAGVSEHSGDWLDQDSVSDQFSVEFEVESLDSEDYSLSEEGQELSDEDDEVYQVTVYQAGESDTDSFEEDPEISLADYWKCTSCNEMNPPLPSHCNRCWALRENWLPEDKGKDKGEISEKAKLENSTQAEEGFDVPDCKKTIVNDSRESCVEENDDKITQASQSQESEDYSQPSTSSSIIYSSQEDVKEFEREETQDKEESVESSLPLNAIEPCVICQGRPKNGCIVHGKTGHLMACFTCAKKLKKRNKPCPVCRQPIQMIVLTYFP

SMILES | IC50 (p53‐hDM2 interaction) | inhibition at 0.1 µM (p53‐hDM2 interaction) | IC50 (p53‐hDMX interaction) | inhibition at 0.1 µM (p53‐hDMX interaction) | mRNA of target genes p21 and hDM2 (RT-qPCR) (HCT116 cells [1]) | p53 protein levels (western blot) (p53wt HCT116 cells) | viability of p53wt HCT116 cells (in words) (HCT116 cells [2])
CC(C)C[C@H]1CNC(=O)N2C[C@H](C[C@H]2C(N)=O)SCCCCCCSC[C@H](NC(=O)[C@H](Cc2ccccc2)NC(=O)[C@H](CO)NC(=O)[C@@H](N)[C@@H](C)O)C(=O)N[C@@H](CCC(=O)O)C(=O)N[C@@H](Cc2ccc(O)cc2)C(=O)N[C@@H](Cc2c[nH]c3ccccc23)C(=O)N[C@@H](C)C(=O)N[C@@H](CC(C)C)CNC(=O)N1 [Compound 8 a] (H-TSFCEYWA; linker 4-C via X1) | 1.91 ± 0.05 nM | 99% | 75 ± 4 nM | 66% |  |  | 
CC(=O)N[C@@H](CCCCN)C(=O)N[C@H](C(=O)N[C@@H](Cc1ccccc1)C(=O)N[C@H]1CSCCCCCCS[C@H]2C[C@@H](C(N)=O)N(C2)C(=O)NC[C@H](CC(C)C)NC(=O)NC[C@H](CC(C)C)NC(=O)[C@H](C)NC(=O)[C@H](Cc2c[nH]c3ccccc23)NC(=O)[C@H](Cc2ccc(O)cc2)NC(=O)[C@H](CCC(=O)O)NC1=O)[C@@H](C)O [Compound 10 a] (Ac-KTFCEYWA; linker 4-C via X1) | 3 ± 0.1 nM |  | 63 ± 12 nM |  | dose‐dependent induction of mRNA of target genes p21 and hDM2 | dose‐dependent increase of p53 levels | effective in reducing the viability of p53wt HCT116 cells in a concentration‐dependent manner
CC(C)C[C@@H](CNC(=O)N[C@@H](C)CNC(=O)N1CCC[C@H]1C(N)=O)NC(=O)[C@H](C)NC(=O)[C@H](Cc1c[nH]c2ccccc12)NC(=O)[C@H](Cc1ccc(O)cc1)NC(=O)[C@H](CCC(=O)O)NC(=O)[C@H](C)NC(=O)[C@H](Cc1ccccc1)NC(=O)[C@H](CO)NC(=O)[C@@H](N)[C@@H](C)O [Compound 3] (H-TSFAEYWA-X2) | 54 ± 17 nM | 43% | 247 ± 42 nM | 19% |  |  | 
CC(C)C[C@@H](CNC(=O)N1CCC[C@H]1C(N)=O)NC(=O)NC[C@H](CC(C)C)NC(=O)[C@H](C)NC(=O)[C@H](Cc1c[nH]c2ccccc12)NC(=O)[C@H](Cc1ccc(O)cc1)NC(=O)[C@H](CCC(=O)O)NC(=O)[C@H](C)NC(=O)[C@H](Cc1ccccc1)NC(=O)[C@H](CO)NC(=O)[C@@H](N)[C@@H](C)O [Compound 4] (H-TSFAEYWA-X4) | 6.13 ± 0.08 nM | 99% | 115 ± 5 nM | 46% |  |  | 
